Screens: PubChem, Johns Hopkins Ion Channel Center
Sampled rows, rich in hits. Any-hit rate of the full collection: about 3.5%.
RGS4 pot – potentiators or activators of RGS4; HEK293 M3R/inducible RGS4, carbachol calcium flux Fluo4; hits give low values; B-score at 10 µM; 0.92% of 310,000 active; AID 463111;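 active = B-score of the integrated calcium signal more than 4 SD below the library mean, with starting fluorescence not abnormally high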;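 note: negative B-score means reduced calcium response which marks RGS4 activation or potentiation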
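Reagent: ECmax carbachol challenge; Test system: M3R-expressing HEK293 line, RGS4 induced by doxycycline; Schedule: overnight RGS4 induction, 30 min dye load 37 °C, 20 min compound RT; Detection: calcium dye Fluo4 fluorescence; Read-out: Agonist-evoked peak-minus-minimum fluorescence over baseline, integrated ratio, B score.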
MrgX1 allo act – allosterically activates human MrgX1 receptor signaling; 0.63% of 310,000 active; B-score at 10 µM; Q96LB2; MrgX1-HEK293, Fluo-4 calcium flux, FDSS; hits give high values;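 active = plate-corrected calcium response at least 3 library SD above typical, normal starting fluorescence, not activating the receptor alone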;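 note: compound read alongside a low EC10 to EC30 dose of BAM8-22 agonist; peak minus trough fluorescence over baseline measured at the second addition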
Target sequence (Q96LB2 whole entry, looked up): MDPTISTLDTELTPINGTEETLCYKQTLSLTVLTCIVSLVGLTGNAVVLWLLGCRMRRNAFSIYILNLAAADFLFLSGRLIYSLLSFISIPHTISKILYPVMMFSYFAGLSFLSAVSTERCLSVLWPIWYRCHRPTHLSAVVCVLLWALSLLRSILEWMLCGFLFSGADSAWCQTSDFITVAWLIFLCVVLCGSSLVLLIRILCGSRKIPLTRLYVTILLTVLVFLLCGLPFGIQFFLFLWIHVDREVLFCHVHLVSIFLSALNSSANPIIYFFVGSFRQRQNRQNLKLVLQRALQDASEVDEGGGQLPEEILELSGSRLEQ
MrgX1 agonist – activates human MrgX1 receptor signaling | 0.44% of 310,000 active | MrgX1-HEK293 cells, Fluo-4 calcium fluorescence, agonist mode; hits give high values | AID 588627 | B-score at 10 µM;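 active = calcium response B-score plate-corrected fluorescence ratio at least 3 library SD, with starting fluorescence B-score inside 5 SD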
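System – MrgX1-expressing HEK293 cells · Incubation – cells plated overnight, dye loaded 0.5 h 37 °C, 0.5 h room temperature · Technique – kinetic Fluo-4 NW fluorescence of intracellular calcium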
RGS4 inh – inhibitors of human RGS4. P49798. 0.45% of 310,000 active. AID 463165. HEK293 M3R/RGS4 inducible, Fluo-4 calcium flux; hits give high values; triggered by carbachol at its EC20. B-score at 10 µM;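 active = B-score, a plate-corrected calcium signal, over three deviations above library mean, with baseline fluorescence within five deviations of library mean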;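 note: RGS4 expression induced by doxycycline in cells with stable M3 receptor; B-score is computed from the integrated fluorescence ratio over baseline after carbachol; higher B-score means a larger calcium signal and so more RGS4 inhibition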
Target sequence (P49798 whole entry, looked up): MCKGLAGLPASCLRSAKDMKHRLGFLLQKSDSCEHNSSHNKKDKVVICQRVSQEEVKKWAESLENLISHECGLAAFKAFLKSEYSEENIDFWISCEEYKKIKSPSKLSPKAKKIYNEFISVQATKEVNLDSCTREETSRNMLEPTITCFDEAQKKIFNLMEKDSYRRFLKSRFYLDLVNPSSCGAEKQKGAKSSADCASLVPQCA
MrgX1 antagonist – blocks BAM8-22 activation of human MrgX1 receptor. 1.3% of 310,000 active. B-score at 10 µM. AID 588676. MRGX1-HEK293 calcium flux, Fluo-4, BAM8-22 antagonism; hits give low values. Q96LB2;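 active = calcium-response B-score plate-corrected more than 3 library SD below zero, starting fluorescence within 5 deviations, no agonist response on first addition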;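 note: peak minus trough fluorescence over baseline after final BAM8-22 challenge near maximal dose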
RGS4 inh valid – RGS4 inhibitor validation. shares compounds with RGS4 inh. HEK293 M3R/RGS4, carbachol calcium Fluo-4 fluorescence; carbachol added at its EC20; 0 = buffer wells, 100 = carbachol control. calcium response, % at 10 µM. 65% of 1,700 active. AID 492999;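 active = duplicate-averaged calcium response above the buffer-only control mean plus 5 SD of those controls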;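 note: integrated fluorescence ratio F max minus min over baseline F0; higher response in RGS4-induced cells means RGS4 inhibition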
M3R Ca ctr – checks RGS4 inhibitor effects in non-induced HEK293 M3R cells; activity (percent), % at 10 µM; carbachol calcium Fluo-4; submaximal (EC20) carbachol stimulus; buffer wells 0%, carbachol control wells 100%; AID 493000; shares compounds with RGS4 inh; 20% of 1,900 active; call rule not given here;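 note: RGS4 induction absent so cells express M3R without RGS4; higher means more calcium signal and flags a non-specific hit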
RGS4 inh ctr2 – second counter-screen for RGS4 inhibitors: non-induced cells without carbachol; shares compounds with RGS4 inh; HEK293 M3R/RGS4 non-induced, Fluo-4 calcium, no carbachol; normalised: buffer wells 0%, carbachol wells 100%; calcium response (agonist-mode artifact), % at 10 µM; 22% of 1,900 active;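 active = duplicate-averaged calcium rise in uninduced cells above buffer wells' mean plus 5 SD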
A number is an active result; i = inactive; nt = not tested or not shown.

SMILES	RGS4 pot	MrgX1 allo act	MrgX1 agonist	RGS4 inh	MrgX1 antagonist	RGS4 inh valid	M3R Ca ctr	RGS4 inh ctr2
O=C(CN1C(=O)S/C(=C\C=C\c2ccccc2)C1=O)Nc1ccc(O)cc1	i	i	i	i	i	i	i	7.5%
Cc1cc(Br)cc(C=Nc2ccc(N3CCOCC3)cc2)c1O	i	i	i	5.8	i	21%	40%	168%
Oc1ccc(N=Nc2cccc(C(F)(F)F)c2)cc1C=Nc1ccc(N2CCOCC2)cc1	i	i	i	9.7	i	28%	46%	i
BrC(/C=N/Nc1nc(N2CCOCC2)nc(N2CCOCC2)n1)=C/c1ccccc1	i	i	i	i	i	nt	nt	nt
Cc1ccc2c(c1)[nH]c1c(N3CCN(Cc4ccccc4)CC3)ncnc12	i	i	i	i	i	nt	nt	nt
Cn1ncc(Br)c1NC(=O)CSc1ccc(Cl)cc1	i	i	i	i	i	nt	nt	nt
COCCNC(=O)CCCn1c(=O)c2cc(OC)c(OC)cc2n(CC(=O)c2ccccc2)c1=O	i	i	i	i	i	nt	nt	nt
O=C(CC1Nc2cccc3cccc(c23)NC1=O)Nc1ccccc1 (centres undefined)	i	i	i	i	i	nt	i	i
N#CCSc1nc(N)c(C#N)c(C2CCCCC2)c1C#N	i	i	i	5.1	i	16%	50%	i
O=S(=O)(c1ccccc1)N1N=C(c2cccs2)CC1c1ccc(F)cc1 (centres undefined)	i	i	i	i	i	nt	nt	nt
O=[N+]([O-])c1ccc(O)c(/C=N/NC(=S)Nc2ccc(Cl)cc2Cl)c1	i	i	i	14	i	18%	i	i
O=C1/C(=C\c2cccc(O)c2)SC(=S)N1Cc1ccccc1	i	i	i	i	i	i	i	i
CCOC(=O)/C(=C/c1ccc(OC(=O)c2ccncc2)cc1)C(C)=O	i	i	29	7.6	i	28%	42%	16%
Cc1ccc2[nH]c3c(c2c1)CN(C(=O)CN1c2ccc(F)cc2CCC1C)CC3 (centres undefined)	i	i	i	9	i	23%	i	i
CNC(=O)Nc1cc(C(F)(F)F)cc(C(F)(F)F)c1	i	i	i	i	i	nt	nt	nt
Cc1ccc(C2C3=C(CC(C)(C)CC3=O)Nc3onc(C)c32)cc1 (centres undefined)	i	i	i	i	i	nt	nt	nt
C=CCOc1nc2sc(C)c(C)c2c(=O)n1-c1ccccc1	i	i	i	6	i	i	i	i
COc1ccc(Cc2noc(CN3CCCN(Cc4ccc(F)cc4)CC3)n2)cc1OC	i	i	i	i	i	nt	nt	nt
COc1ccc2nc(-c3ccco3)c(-c3ccco3)nc2c1	i	i	i	5.8	i	i	i	32%
Cc1noc(NS(=O)(=O)c2ccc(N/C=C\C(=O)c3ccncc3)cc2)c1C	i	i	i	i	i	nt	i	i
CCCc1nnc2n1N=C(c1ccc(OC)c(OC)c1)CS2	i	i	i	7.4	i	12%	28%	i
CCOC(=O)CSC1=NC(=O)/C(=C\c2ccc(Cl)cc2)S1	i	i	i	i	i	i	i	18%
CC(C)NC(=O)COC(=O)Cn1[nH]c(=O)c2ccccc2c1=O	i	i	i	i	i	nt	nt	nt
O/C=c1\ccc2cccc3nc(C(F)(F)F)nc1c23	i	i	i	i	i	nt	nt	nt
COCCOC(=O)/C(=C/c1ccc(OC(=O)c2ccccc2)cc1)C(C)=O	i	i	31	15	i	82%	i	16%
Cc1nnc(Sc2cc(NCCCO)c([N+](=O)[O-])c3nonc23)s1	i	nt	nt	10	nt	21%	i	i
COC(=O)c1nn(-c2ccc(C)cc2)c2nnc(Cc3ccccc3)c(=O)n12	i	i	i	i	i	nt	nt	nt
